The entries come from a sample that favours hits as a whole.
Beta2AR agonist – beta2AR agonists driving receptor internalization, primary screen, cell-based, FAP fluorogen, flow cytometry | Beta-2 adrenergic receptor (Homo sapiens), P07550 | Am2.2-beta2AR cells | response, % (test concentration not listed) | actives 0.43% (n = 340,000) | AID 504454, 2011;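 active means response above a set limit, near 3 SD of response in nonfluorescent compounds, cut at about 42% in these data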
VLA-4 inh – inhibition in human VLA-4 binding assay, primary screen, VLA-4 allosteric modulator project, MLPCN library, flow cytometry, VLA-4 expressing cells; Integrin alpha-4 (Homo sapiens), P13612; inhibition, % (about 7 µM as worked out from the volumes in the protocol); ligand binding flow cytometry; actives 0.2% (n = 330,000); in the data active means inhibition above about 50%
Target sequence (P13612 whole entry, looked up): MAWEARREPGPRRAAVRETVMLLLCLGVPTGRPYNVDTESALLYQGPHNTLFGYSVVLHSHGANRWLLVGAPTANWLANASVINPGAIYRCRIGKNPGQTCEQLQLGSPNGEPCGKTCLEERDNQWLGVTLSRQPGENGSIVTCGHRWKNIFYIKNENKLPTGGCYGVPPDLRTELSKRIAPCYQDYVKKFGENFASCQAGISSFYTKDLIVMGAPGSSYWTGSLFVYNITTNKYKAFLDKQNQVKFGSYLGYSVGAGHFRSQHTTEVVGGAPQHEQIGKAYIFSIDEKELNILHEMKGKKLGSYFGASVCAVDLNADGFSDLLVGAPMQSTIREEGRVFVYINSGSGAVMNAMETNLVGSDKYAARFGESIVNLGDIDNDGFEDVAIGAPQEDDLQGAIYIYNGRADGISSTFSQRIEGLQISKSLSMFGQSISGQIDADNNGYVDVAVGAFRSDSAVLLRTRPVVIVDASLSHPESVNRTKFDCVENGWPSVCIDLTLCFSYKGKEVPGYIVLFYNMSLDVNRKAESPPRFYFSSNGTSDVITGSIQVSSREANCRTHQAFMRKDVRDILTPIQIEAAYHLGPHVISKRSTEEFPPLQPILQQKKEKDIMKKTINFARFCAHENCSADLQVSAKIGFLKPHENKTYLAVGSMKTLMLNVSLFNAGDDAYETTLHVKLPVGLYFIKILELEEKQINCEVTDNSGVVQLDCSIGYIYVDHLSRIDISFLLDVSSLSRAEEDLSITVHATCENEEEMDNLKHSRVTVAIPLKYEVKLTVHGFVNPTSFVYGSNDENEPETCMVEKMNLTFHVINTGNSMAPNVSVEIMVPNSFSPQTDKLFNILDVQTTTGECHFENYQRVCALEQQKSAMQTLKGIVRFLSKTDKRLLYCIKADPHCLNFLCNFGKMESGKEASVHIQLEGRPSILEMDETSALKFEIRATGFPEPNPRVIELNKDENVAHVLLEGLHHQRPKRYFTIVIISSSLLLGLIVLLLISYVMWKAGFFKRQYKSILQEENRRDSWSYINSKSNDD
CHOP UPR activ – activators of apoptotic CHOP UPR arm, primary screen, cell-based, CHO-CHOP luciferase reporter, luminescence, uHTS. UPR activation; percent of tunicamycin response over DMSO baseline. activation, % at 10 µM. actives 0.34% (n = 330,000). AID 449763, 2010;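 active means at 10 µM dose, activation of 40% or more, normalized to positive control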;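 further: 100% = tunicamycin at 10 µg/mL and 0% = DMSO alone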
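Evaluation: % reporter activation, DMSO baseline versus tunicamycin full activation; System: CHO-CHOP luciferase reporter cell line; Input: 500 cells/well; Incubation: 6 h compound treatment, 37 °C; Measured by: Steady-Glo luciferase luminescence; Dosing: one dose, 10 µM in 0.5% DMSO; Buffer or medium: F12 medium, 10% FBS; Benchmarks: positive tunicamycin 10 µg/mL, negative DMSO alone.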
XBP1 UPR activ – activators of adaptive XBP1 UPR arm, primary screen, cell-based, CHO-XBP1 luciferase reporter, luminescence, uHTS | actives 0.33% (n = 330,000) | IRE1-XBP1 UPR activation; percent of tunicamycin response, DMSO as zero | activation, % at 20 µM;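 active means versus positive control, 20 µM dose yields 30% or more activation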;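 further: 100% = tunicamycin at 10 µg/mL and 0% = DMSO only wells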
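Material: CHO-XBP1 cells stably carrying IRE1-XBP1-driven luciferase reporter / Amount: 1000 cells per well / Compound: 20 µM, 1% DMSO / Times: 6 h treatment, 37 °C / Detection: luciferase luminescence / Measure: % activation of reporter signal versus tunicamycin and DMSO controls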
CHOP inhibitor – inhibitors of CHOP promoter induction, primary screen, cell-based, unfolded protein response, luciferase reporter | actives 3.8% (n = 220,000) | CHO-K1 CHOP-promoter luciferase, tunicamycin-induced, 15-18 h | AID 2732, 2010 | inhibition, % at 10 µM;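 active means compounds that reduced the stress-induced luciferase reporter signal by more than about 70% of percent inhibition, limit read from the data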;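 further: 0% = tunicamycin plus vehicle and 100% = wells without tunicamycin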
* = called active by the depositor; · = no result given; ! = repeats disagree.

SMILES	Beta2AR agonist	VLA-4 inh	CHOP UPR activ	XBP1 UPR activ	CHOP inhibitor
CCOC(=O)/C(=N\Nc1ccccc1Cl)N1CC(C)OC(C)C1 (stereo unspecified)	11	3	-1	-1	70*
Cc1cc(NC(=O)c2ccccc2F)n(-c2nc3ccccc3[nH]2)n1	1	-7	4	6	-23
O=c1[nH]c(=O)n(Cc2ccccc2)c2nc(-c3ccco3)cc(C(F)(F)F)c12	2	5	-3	11	71*
Cc1noc(NS(=O)(=O)c2ccc(NC(=O)CC34CC5CC(CC(Br)(C5)C3)C4)cc2)c1C	5	-7	-2	-1	0
Nc1cc2c(cc1Cl)-c1ccc(Cl)cc1C2=O	-5	·	·	·	·
CCCCCCCCCC[n+]1cccc2c3ccccc3ccc21	-4	·	·	·	106*
CC1CC(C)CN(C(=O)COC(=O)CNC(=O)C23CC4CC(CC(C4)C2)C3)C1 (stereo unspecified)	3	7	0	0	·
CCOc1ccc(NS(=O)(=O)c2ccc(NS(=O)(=O)c3ccc(SC)cc3)cc2)cc1	-3	5	-1	-1	95*
COc1ccc(OCCC(=O)OCC(=O)Nc2cccc(S(=O)(=O)N3CCCCC3)c2)cc1	-1	1	2	-2	·
CCCCOc1ccc(CNn2c(C)nc3ccccc3c2=O)cc1	-9	0	1	-2	81*
O=C(CN(Cc1ccccc1)C(=O)CCC(=O)Nc1nccs1)NCc1ccccc1	-7	-3	3	-4	·
COc1cc(OC)c(/C=C2\C(=O)Nc3ccccc32)c(OC)c1	·	-9	-2	-1	·
COc1cc(/C=C(\C#N)c2ccccn2)ccc1OCC(=O)Nc1cccc(C(F)(F)F)c1	76*	-1	1	1	68
CC(=O)N/N=C/c1c(C)[nH]n(-c2ccccc2)c1=O	-5	16	-1	-1	56
CN(CCO)c1cc(Sc2nc3ccccc3s2)c2nonc2c1[N+](=O)[O-]	99*	-19	-10	-7	67
Cc1ccc(C(=O)OCc2nnc(-c3ccccc3)o2)o1	-1	-13	-1	-1	22
Cc1cc(Nc2ccccc2)nn1C(=O)c1ccc(Cl)cc1	4	-13	4	-1	77*
COc1ccc(/C=N/NC(=O)C2c3ccccc3-c3ccccc32)cc1	-142	-12	-2	-2	80*
CSc1ccc(OC2CCCCC2NS(=O)(=O)c2ccccc2)cc1 (stereo unspecified)	10	13	-3	-1	53
Cc1cc(C(=O)CSc2nnc3ccccn23)c(C)n1-c1ccccc1	-4	15	-10	-8	73*
CC(=O)C1=C(C)NC(SCC(=O)Nc2nc3ccccc3s2)=C(C#N)C1c1ccc(Cl)cc1 (stereo unspecified)	3	-8	2	-2	85*
CCN(CC)S(=O)(=O)c1cc(NC(=O)COC(=O)c2sc3ccccc3c2Cl)ccc1C	9	-2	1	1	4
CC(C)CN(CCNC(=O)CC1Oc2ccccc2NC1=O)CC(C)C (stereo unspecified)	0	-12	0	-1	72*
C[C@H]1CN([C@@H](C)CO)C(=O)Cc2cc(NC(=O)CCC(F)(F)F)ccc2O[C@H]1CN(C)S(=O)(=O)c1ccc(F)cc1	4	7	0	-1	·
CC(NC(=O)c1ccccc1)C(=O)OCn1nnc2ccccc2c1=O (stereo unspecified)	1	2	1	-3	·
SMILES	Beta2AR agonist	VLA-4 inh	CHOP UPR activ	XBP1 UPR activ	CHOP inhibitor
Cc1cccc(Oc2ncccc2[N+](=O)[O-])c1C	-2	·	·	·	·
CCOC(=O)c1cc2sccc2n1CC(=O)N1CCc2ccccc21	-3	11	-2	-4	74*
CCc1c(C)c(C#N)c2nc3ccccc3n2c1N(C)C	-1	2	-1	-1	-4
O=C(Nc1ccc2c(c1)OCO2)Nc1ccc(Cl)cc1Cl	6	-16	3	4	91*
COc1ccc2sc(N(CCCN(C)C)C(=O)c3ccc(S(=O)(=O)N4CCCc5ccccc54)cc3)nc2c1	53*	35	3	10	·
C=CCc1ccccc1OCC(=O)N/N=C/c1ccc(OC(C)=O)cc1OC(C)=O	-11	9	-3	1	73*
CC(C)(C)NC(=O)C(c1ccsc1)N(CCc1ccccc1)C(=O)Cn1nnc2ccccc21 (stereo unspecified)	-4	14	3	10	95*
CCCn1c(=N)n(CC(O)COc2ccc(C)cc2)c2ccccc21 (stereo unspecified)	10	7	2	0	2
C/C(=N\N=C(/N)SC1CC(=O)N(c2ccc(Br)cc2)C1=O)c1cccs1 (stereo unspecified)	12	16	0	5	87*
CCOC(=O)C1CCN(CC(O)COc2ccc(C(C)(C)CC)cc2)CC1 (stereo unspecified)	-4	6	1	4	93*
CCc1nnc(NC(=O)c2c(-c3ccccc3)noc2C)s1	8	2	-1	-3	·
Cc1ccccc1OCCCCc1c(C)n[nH]c1C	4	-7	2	0	85*
COc1ccc(N(C(=O)CCl)C(C(=O)NCCc2ccccc2)c2cccs2)cc1 (stereo unspecified)	41	-3	·	·	93*
CCOC(=O)c1c(SCCN2CCCC2)n(-c2ccccc2)c(=S)n(-c2ccccc2)c1=O	53*	·	·	·	·
Cc1ccc(CN2C(=O)CNC2=S)cc1	0	5	-1	2	20
Cc1cc(Nc2ccccc2)c2c([N+](=O)[O-])c(C)cc(C)c2n1	-4	-3	-3	6	92*
O=C(Nc1cc(Cl)ccc1N1CCCC1)C1=NN(c2ccccc2)C(=O)CC1	1	-3	5	-4	·
COCCN(C(=O)CCC(=O)Nc1cc(C)on1)C(C(=O)NC(C)(C)C)c1cccc(OC)c1OC (stereo unspecified)	0	5	-1	2	·
C#CCOCCOCCOCCNc1nc(N2CCN(C(=O)CCCCCCCCCCNC(=O)Cn3cc(CCCCCN)nn3)CC2)nc(N2CCN(C(=O)CCCCCCCCCCNC(=O)Cn3cc(CCCCCN)nn3)CC2)n1	45*	3	1	0	·
CN(C)C(=C(C#N)C#N)N1CCN(c2ccc(Cl)cc2)CC1	1	-7	1	-3	6
CC(C)=CCC/C(C)=C/CCC(C)NCCN1CCNCC1 (stereo unspecified)	·	6	-1	-7	95*
Cc1cc(C)c(C)c(OCC(=O)NCc2nc(-c3ccccc3)no2)c1	-2	5	2	1	86*
COc1ccccc1N1C(=O)c2cccc3c(C(=O)O)ccc(c23)C1=O	4	-5	-1	-1	30
